The results in this text go back to publication PMC2674070 (Journal of immunology (Baltimore, Md. : 1950), 2009).

Ends that are not written are not given here.

H-2K^b, sequence (P61769 21-119): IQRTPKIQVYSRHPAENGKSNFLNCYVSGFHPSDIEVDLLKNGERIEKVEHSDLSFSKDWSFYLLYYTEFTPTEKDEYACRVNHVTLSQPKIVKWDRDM
H-2K^b, sequence (P01901 22-369): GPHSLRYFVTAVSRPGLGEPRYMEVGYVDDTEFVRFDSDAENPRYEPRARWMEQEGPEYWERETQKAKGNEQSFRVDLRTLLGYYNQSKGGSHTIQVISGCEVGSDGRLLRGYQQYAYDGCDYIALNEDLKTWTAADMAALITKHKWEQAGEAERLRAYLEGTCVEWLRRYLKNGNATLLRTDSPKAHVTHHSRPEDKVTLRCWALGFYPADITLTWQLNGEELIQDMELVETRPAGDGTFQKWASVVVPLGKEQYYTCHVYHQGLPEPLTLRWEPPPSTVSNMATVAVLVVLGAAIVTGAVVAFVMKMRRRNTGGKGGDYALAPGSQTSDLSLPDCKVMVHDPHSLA
H-2D^b, sequence (P01899 25-362): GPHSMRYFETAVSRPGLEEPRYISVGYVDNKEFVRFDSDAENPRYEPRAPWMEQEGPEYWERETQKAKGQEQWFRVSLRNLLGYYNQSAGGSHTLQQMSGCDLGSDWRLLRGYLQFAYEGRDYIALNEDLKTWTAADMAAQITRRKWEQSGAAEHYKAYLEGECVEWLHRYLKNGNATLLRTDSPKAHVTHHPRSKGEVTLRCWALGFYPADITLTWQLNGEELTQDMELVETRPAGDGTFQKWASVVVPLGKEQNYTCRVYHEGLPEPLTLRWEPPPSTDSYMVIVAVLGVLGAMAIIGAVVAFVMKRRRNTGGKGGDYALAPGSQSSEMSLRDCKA
H-2D^b, sequence (P61769 21-119, further chain): as the sequence (P61769 21-119) above

The first assay concerns the target H-2K^b (Mus musculus, UniProt P01901). The assay can be described thus: MHC peptide-binding assay, purified H-2K^b. In short, it runs like this: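 Radiolabelled (chloramine-T) reference peptide at 0.1-1 nM is incubated at room temperature for 2 days with purified MHC (1 µM to 1 nM), 1-3 µM human β2-microglobulin and protease inhibitors. MHC-peptide complexes are captured on plates coated with Y3 (anti-H-2K^b) antibody, and bound cpm are read by microscintillation counting. Test peptides are ≥95% pure by reverse-phase HPLC.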
On to `CC(C)C[C@H](NC(=O)[C@H](CO)NC(=O)[C@@H](NC(=O)[C@H](CC(N)=O)NC(=O)[C@@H](NC(=O)[C@H](CO)NC(=O)[C@@H](N)CO)C(C)C)C(C)C)C(=O)N[C@H](C(=O)O)[C@@H](C)O` [NS4B59-66], for which the half-maximal inhibitory concentration (IC50) was below 2 µM.
The same measure, in the same setting: for FSLGVLGM [NS2A8-15] the value was below 2 µM.
The same measure, in the same setting: the value for LAVTIMAIL [NS2A145-153] was below 2 µM; that for RMLINRFTM [NS5_237-245] was below 2 µM.
Molecule TAIANQATV [NS4B66-74] registered an IC50 below 2 µM.
The same measure, in the same setting: for VSWTMKIL [Epitope E451-458] the value was 0.458 µM.

Another assay concerns the target H-2D^b (Mus musculus, UniProt P01899). The assay can be described thus: MHC peptide-binding assay, purified H-2D^b.
For MTMRCIGI [Epitope E-2-6], the half-maximal inhibitory concentration (IC50) was below 2 µM.
Take RALIFILL [Epitope M60-67]: the half-maximal inhibitory concentration (IC50) was below 2 µM.
On the same count and under the same terms, for VSWTMKIL [Epitope E451-458] the value was below 2 µM.

The term IC50 denotes the concentration needed to halve the response being measured. High values mean weaker potency, low ones greater potency.
